# Test results as given in ChEMBL document CHEMBL2062515, “Synthesis and evaluation of novel radioligands for positron emission tomography imaging of metabotropic glutamate receptor subtype 1 (mGluR1) in rodent brain” (J Med Chem, 2012).
# pIC50, pKi: −log10 of the molar value. Activity calls are given as the source filed them. The rule behind the calls is not given here.
# Legend:
# [1] = Lipophilicity, log D of the compound in octanol-phosphate buffer at pH 7.4 by Shake flask method; format: physicochemical
# How it was run: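 Radioligand shaken with n-octanol and 0.1 M sodium phosphate buffer pH 7.4 (3.0 g each), vortex 3 min room temperature, centrifuged 2330g 5 min; phases weighed and counted, octanol repartitioned until constant. LogD = log(cpm/g octanol / cpm/g buffer); triplicate.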
# [2] = molecular target: Metabotropic glutamate receptor 1 (Rattus norvegicus, UniProt P23385); test: Displacement of 4-[18F]fluoro-N-[4-(6-(isopropylamino)pyrimidin-4-yl)-1,3-thiazol-2-yl]-N-methylbenzamide from mGluR1 in Sprague-Dawley rat brain homogenates after 1 hr; format: tissue-based
# Sequence of Metabotropic glutamate receptor 1 (P23385 whole entry): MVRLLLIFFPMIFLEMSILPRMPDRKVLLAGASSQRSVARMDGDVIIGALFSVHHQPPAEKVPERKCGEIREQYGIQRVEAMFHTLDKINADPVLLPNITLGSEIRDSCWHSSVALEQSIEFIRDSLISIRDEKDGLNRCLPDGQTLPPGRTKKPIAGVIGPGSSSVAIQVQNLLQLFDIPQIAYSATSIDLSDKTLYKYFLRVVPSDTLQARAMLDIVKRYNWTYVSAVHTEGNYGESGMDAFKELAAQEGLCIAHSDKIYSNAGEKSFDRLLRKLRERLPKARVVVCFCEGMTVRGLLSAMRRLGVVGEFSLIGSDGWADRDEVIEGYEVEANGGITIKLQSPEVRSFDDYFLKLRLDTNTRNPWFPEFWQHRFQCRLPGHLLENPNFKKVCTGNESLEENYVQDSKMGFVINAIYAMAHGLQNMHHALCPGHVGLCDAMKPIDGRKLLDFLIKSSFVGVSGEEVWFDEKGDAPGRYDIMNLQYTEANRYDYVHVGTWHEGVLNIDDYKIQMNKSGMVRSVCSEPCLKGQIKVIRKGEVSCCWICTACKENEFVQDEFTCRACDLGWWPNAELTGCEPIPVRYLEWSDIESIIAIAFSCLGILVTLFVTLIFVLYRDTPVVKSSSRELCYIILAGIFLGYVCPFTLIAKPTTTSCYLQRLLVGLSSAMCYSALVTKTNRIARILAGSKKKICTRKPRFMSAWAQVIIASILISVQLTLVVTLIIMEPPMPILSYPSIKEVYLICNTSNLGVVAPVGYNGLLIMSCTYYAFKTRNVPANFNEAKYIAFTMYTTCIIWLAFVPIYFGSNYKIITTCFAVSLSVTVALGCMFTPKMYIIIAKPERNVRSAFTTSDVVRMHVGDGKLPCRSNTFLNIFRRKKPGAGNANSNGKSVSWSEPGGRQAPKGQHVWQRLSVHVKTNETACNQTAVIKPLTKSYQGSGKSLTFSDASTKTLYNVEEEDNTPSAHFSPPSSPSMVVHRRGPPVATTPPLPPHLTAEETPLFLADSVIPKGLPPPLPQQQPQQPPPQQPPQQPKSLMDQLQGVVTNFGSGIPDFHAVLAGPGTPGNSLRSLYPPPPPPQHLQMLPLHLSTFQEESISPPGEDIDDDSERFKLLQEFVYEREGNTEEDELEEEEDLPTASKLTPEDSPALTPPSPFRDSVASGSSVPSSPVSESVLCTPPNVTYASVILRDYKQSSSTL
# How it was run: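 Rat whole-brain homogenate (washed pellets in 50 mM Tris-HCl pH 7.4, 120 mM NaCl; diluted to 100 mg/mL in Tris-HCl with NaCl, KCl, MgCl₂, CaCl₂) incubated 1 h, room temperature with [¹⁸F]-ligand (3 nM in PBS) and competitor […] in 0.1% DMSO. Filtration on PEI-treated GF/C, gamma counting; Kd by Scatchard; IC50/Ki by nonlinear regression; duplicate, mean SE.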
# [3] = molecular target: Metabotropic glutamate receptor 5 (Rattus norvegicus, UniProt P31424); test: Displacement of [11C]-ABP688 from mGluR5 in Sprague-Dawley rat brain homogenates after 1 hr by gamma counting; format: tissue-based
# Sequence of Metabotropic glutamate receptor 5 (P31424 whole entry): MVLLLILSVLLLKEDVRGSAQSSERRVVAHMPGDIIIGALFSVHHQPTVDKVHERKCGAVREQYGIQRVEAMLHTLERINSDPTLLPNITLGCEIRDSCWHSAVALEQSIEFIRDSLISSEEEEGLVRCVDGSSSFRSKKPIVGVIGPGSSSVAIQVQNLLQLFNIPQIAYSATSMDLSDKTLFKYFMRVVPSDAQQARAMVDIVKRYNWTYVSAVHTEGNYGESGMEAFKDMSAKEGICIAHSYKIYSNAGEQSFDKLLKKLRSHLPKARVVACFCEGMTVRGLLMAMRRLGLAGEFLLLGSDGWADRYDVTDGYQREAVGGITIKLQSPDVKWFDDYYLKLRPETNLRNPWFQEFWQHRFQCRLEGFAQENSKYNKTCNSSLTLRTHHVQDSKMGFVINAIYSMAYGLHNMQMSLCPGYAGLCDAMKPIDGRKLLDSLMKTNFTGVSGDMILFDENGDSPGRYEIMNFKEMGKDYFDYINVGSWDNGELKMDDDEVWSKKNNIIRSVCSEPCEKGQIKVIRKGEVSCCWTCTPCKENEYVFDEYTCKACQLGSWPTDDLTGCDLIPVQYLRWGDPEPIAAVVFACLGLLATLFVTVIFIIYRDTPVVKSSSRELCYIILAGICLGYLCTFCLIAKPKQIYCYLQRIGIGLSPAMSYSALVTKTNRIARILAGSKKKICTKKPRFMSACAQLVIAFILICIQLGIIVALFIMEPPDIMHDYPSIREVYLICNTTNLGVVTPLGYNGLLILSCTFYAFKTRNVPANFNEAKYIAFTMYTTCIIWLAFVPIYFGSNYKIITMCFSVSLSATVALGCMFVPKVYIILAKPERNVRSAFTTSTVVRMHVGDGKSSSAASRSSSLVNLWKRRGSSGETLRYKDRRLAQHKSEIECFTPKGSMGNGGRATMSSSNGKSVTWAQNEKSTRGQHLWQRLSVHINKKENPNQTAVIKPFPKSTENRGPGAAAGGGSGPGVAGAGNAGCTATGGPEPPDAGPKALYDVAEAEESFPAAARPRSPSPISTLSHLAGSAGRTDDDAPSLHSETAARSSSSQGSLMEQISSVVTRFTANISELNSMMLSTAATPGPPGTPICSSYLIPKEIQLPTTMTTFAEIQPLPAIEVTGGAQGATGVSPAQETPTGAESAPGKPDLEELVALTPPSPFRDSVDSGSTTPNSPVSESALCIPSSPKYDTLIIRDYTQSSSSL
# How it was run: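 mGluR5 competition in same rat brain homogenate, run as mGluR1 assay but with [¹¹C]ABP688-type radioligand: 1 h room temperature incubation, filtration through PEI-treated glass fiber filters, gamma counting, nonlinear regression for IC50.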
# [4] = molecular target: Metabotropic glutamate receptor 1 (Rattus norvegicus) (UniProt P23385); test: Binding affinity to mGluR1 in Sprague-Dawley rat cerebellum at 0.4 MBq after 30 mins by autoradiography
# Sequence of Metabotropic glutamate receptor 1 (Rattus norvegicus) (P23385 19-1199 limits assumed): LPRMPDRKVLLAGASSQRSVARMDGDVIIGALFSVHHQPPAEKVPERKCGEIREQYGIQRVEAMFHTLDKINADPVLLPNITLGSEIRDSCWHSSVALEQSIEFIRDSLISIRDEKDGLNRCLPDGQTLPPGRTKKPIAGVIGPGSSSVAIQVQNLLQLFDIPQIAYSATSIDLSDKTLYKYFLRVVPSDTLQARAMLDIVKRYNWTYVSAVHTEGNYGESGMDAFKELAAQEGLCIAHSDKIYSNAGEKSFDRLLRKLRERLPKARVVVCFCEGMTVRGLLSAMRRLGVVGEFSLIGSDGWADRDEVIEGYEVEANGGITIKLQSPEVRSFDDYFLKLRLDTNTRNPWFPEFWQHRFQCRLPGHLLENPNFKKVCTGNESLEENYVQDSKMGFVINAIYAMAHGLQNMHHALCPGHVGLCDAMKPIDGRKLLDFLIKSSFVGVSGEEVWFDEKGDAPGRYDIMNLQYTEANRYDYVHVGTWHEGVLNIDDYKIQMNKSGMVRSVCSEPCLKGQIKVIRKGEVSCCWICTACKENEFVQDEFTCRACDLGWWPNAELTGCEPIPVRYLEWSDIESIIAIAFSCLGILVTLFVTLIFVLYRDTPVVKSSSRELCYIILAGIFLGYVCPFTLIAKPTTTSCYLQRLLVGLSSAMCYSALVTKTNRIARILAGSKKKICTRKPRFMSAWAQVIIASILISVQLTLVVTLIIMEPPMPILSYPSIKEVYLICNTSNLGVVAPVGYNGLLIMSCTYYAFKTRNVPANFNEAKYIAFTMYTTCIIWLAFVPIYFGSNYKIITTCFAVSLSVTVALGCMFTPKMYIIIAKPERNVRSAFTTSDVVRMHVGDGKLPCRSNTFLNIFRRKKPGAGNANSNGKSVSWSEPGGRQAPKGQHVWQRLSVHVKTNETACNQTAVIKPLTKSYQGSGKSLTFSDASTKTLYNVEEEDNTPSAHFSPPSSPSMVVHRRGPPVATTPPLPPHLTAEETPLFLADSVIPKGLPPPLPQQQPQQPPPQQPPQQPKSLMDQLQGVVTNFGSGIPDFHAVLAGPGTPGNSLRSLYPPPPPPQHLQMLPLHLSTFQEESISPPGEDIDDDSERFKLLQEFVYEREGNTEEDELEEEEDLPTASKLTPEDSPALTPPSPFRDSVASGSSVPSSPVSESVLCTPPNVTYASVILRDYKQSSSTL
# [5] = molecular target: Metabotropic glutamate receptor 1 (Rattus norvegicus) (UniProt P23385); test: Binding affinity to mGluR1 in Sprague-Dawley rat thalamus at 0.4 MBq after 30 mins by autoradiography
# How it was run: (§1)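 Sections were 20 μm rat brain slices, preincubated 20 min at room temperature in 50 mM Tris-HCl pH 7.4 containing 1.2 mM MgCl₂ and 2 mM CaCl₂. Incubation was 30 min at room temperature with an ¹⁸F radioligand at 0.4 MBq (5 pM or 4 pM), with or without JNJ-16259685 (1 μM). Sections were washed 3 × 5 min in cold buffer, rinsed in cold distilled water and air-dried cold.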
# [6] = molecular target: Metabotropic glutamate receptor 1 (Rattus norvegicus) (UniProt P23385); test: Binding affinity to mGluR1 in Sprague-Dawley rat striatum at 0.4 MBq after 30 mins by autoradiography; how it was run: as §1
# [7] = molecular target: Metabotropic glutamate receptor 1 (Rattus norvegicus) (UniProt P23385); test: Binding affinity to mGluR1 in Sprague-Dawley rat brain stem at 0.4 MBq after 30 mins by autoradiography; format: tissue-based
# [8] = molecular target: Metabotropic glutamate receptor 1 (Rattus norvegicus) (UniProt P23385); test: Binding affinity to mGluR1 in Sprague-Dawley rat cerebellum at 0.4 MBq after 30 mins by autoradiography in presence of JNJ16259685
# [9] = molecular target: Metabotropic glutamate receptor 1 (Rattus norvegicus) (UniProt P23385); test: Binding affinity to mGluR1 in Sprague-Dawley rat thalamus at 0.4 MBq after 30 mins by autoradiography in presence of JNJ16259685; conditions: 0.4 M, tested as the 18F-labelled form; how it was run: as §1
# [10] = molecular target: Metabotropic glutamate receptor 1 (Rattus norvegicus) (UniProt P23385); test: Binding affinity to mGluR1 in Sprague-Dawley rat striatum at 0.4 MBq after 30 mins by autoradiography in presence of JNJ16259685; conditions: 0.4 M, tested as the 18F-labelled form; how it was run: as §1
# [11] = molecular target: Metabotropic glutamate receptor 1 (Rattus norvegicus) (UniProt P23385); test: Binding affinity to mGluR1 in Sprague-Dawley rat brain stem at 0.4 MBq after 30 mins by autoradiography in presence of JNJ16259685; format: tissue-based; conditions: 0.4 M, tested as the 18F-labelled form; how it was run: as §1
# [12] = molecular target: Metabotropic glutamate receptor 1 (Rattus norvegicus) (UniProt P23385); test: Binding affinity to mGluR1 in Sprague-Dawley rat cerebellum at 9.2 MBq after 30 mins by autoradiography; conditions: 9.2 M, tested as the 11C-labelled form
# How it was run: (§2)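 Rat brain sections (20 μm) were preincubated 20 min at room temperature in 50 mM Tris-HCl pH 7.4 with 1.2 mM MgCl₂ and 2 mM CaCl₂. They were then incubated 30 min at room temperature in fresh buffer with the ¹¹C radioligand (9.2 MBq, 0.5 nM), with or without JNJ-16259685 (1 μM) to define specific binding. Sections were washed 3 × 5 min in cold buffer, dipped in cold water and dried with cold air.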
# [13] = molecular target: Metabotropic glutamate receptor 1 (Rattus norvegicus) (UniProt P23385); test: Binding affinity to mGluR1 in Sprague-Dawley rat thalamus at 9.2 MBq after 30 mins by autoradiography; conditions: 9.2 M, tested as the 11C-labelled form; how it was run: as §2
# [14] = molecular target: Metabotropic glutamate receptor 1 (Rattus norvegicus) (UniProt P23385); test: Binding affinity to mGluR1 in Sprague-Dawley rat striatum at 9.2 MBq after 30 mins by autoradiography; conditions: 9.2 M, tested as the 11C-labelled form; how it was run: as §2
# [15] = molecular target: Metabotropic glutamate receptor 1 (Rattus norvegicus) (UniProt P23385); test: Binding affinity to mGluR1 in Sprague-Dawley rat brain stem at 9.2 MBq after 30 mins by autoradiography; format: tissue-based; conditions: 9.2 M, tested as the 11C-labelled form; how it was run: as §2
# [16] = molecular target: Metabotropic glutamate receptor 1 (Rattus norvegicus) (UniProt P23385); test: Binding affinity to mGluR1 in Sprague-Dawley rat cerebellum at 9.2 MBq after 30 mins by autoradiography relative to control in presence of JNJ16259685; conditions: 9.2 M, tested as the 11C-labelled form; how it was run: as §2
# [17] = molecular target: Metabotropic glutamate receptor 1 (Rattus norvegicus) (UniProt P23385); test: Binding affinity to mGluR1 in Sprague-Dawley rat thalamus at 9.2 MBq after 30 mins by autoradiography relative to control in presence of JNJ16259685; conditions: 9.2 M, tested as the 11C-labelled form; how it was run: as §2
# [18] = molecular target: Metabotropic glutamate receptor 1 (Rattus norvegicus) (UniProt P23385); test: Binding affinity to mGluR1 in Sprague-Dawley rat striatum at 9.2 MBq after 30 mins by autoradiography relative to control in presence of JNJ16259685; conditions: 9.2 M, tested as the 11C-labelled form; how it was run: as §2
# [19] = molecular target: Metabotropic glutamate receptor 1 (Rattus norvegicus) (UniProt P23385); test: Binding affinity to mGluR1 in Sprague-Dawley rat brain stem at 9.2 MBq after 30 mins by autoradiography relative to control in presence of JNJ16259685; format: tissue-based; conditions: 9.2 M, tested as the 11C-labelled form; how it was run: as §2
# [20] = molecular target: Metabotropic glutamate receptor 1 (Rattus norvegicus) (UniProt P23385); test: Binding affinity to mGluR1 in Sprague-Dawley rat brain at 9.2 MBq after 30 mins by autoradiography relative to control in presence of JNJ16259685; format: tissue-based; conditions: 9.2 M, tested as the 11C-labelled form; how it was run: as §2
# [21] = molecular target: Metabotropic glutamate receptor 1 (Rattus norvegicus) (UniProt P23385); test: Binding affinity to mGluR1 in Sprague-Dawley rat thalamus after 30 mins by autoradiography in presence of JNJ16259685; conditions: tested as the 11C-labelled form
# [22] = molecular target: Metabotropic glutamate receptor 1 (Rattus norvegicus) (UniProt P23385); test: Binding affinity to mGluR1 in Sprague-Dawley rat striatum after 30 mins by autoradiography in presence of JNJ16259685; conditions: tested as the 11C-labelled form
# [23] = molecular target: Metabotropic glutamate receptor 1 (Rattus norvegicus) (UniProt P23385); test: Binding affinity to mGluR1 in Sprague-Dawley rat brain stem after 30 mins by autoradiography in presence of JNJ16259685; conditions: tested as the 11C-labelled form
# [24] = 0.4 M, tested as the 18F-labelled form
# [25] = 9.2 M, in the assay text read “9.2 MBq” for “0.4 MBq”, tested as the 11C-labelled form
logD [1],pIC50 [2],pKi [2],pIC50 [3],"Activity [4, 24]","Activity [5, 24]","Activity [6, 24]","Activity [7, 24]","Activity [8, 24]",Activity [9],Activity [10],Activity [11],SMILES,other results
1.45,7.86,8.27,< 5.00,,,,,,,,,CC(C)Nc1cc(-c2csc(N(C)C(=O)c3ccc(F)cc3)n2)ncn1,
2.59,6.40,6.82,< 5.00,Active,Active,Active,Active,inactive,inactive,inactive,inactive,CC(C)Nc1cc(-c2csc(N(C)C(=O)c3ccc(OCCF)cc3)n2)ncn1,
2.8,< 5.00,< 5.30,< 5.00,Active,Active,Active,Active,inactive,inactive,inactive,inactive,CC(C)Nc1cc(-c2csc(N(C)C(=O)c3ccc(OCCCF)cc3)n2)ncn1,
2.57,7.49,7.90,< 5.00,,,,,,,,,COc1ccc(C(=O)N(C)c2nc(-c3cc(NC(C)C)ncn3)cs2)cc1,"Activity [12]: Active; Activity [13]: Active; Activity [14]: Active; Activity [15]: Active; Activity [16]: 30%; Activity [17]: 30%; Activity [18]: 30%; Activity [19]: 30%; Activity [4, 25]: Active; Activity [5, 25]: Active; Activity [6, 25]: Active; Activity [7, 25]: Active; Activity [8, 25]: inactive; Activity [20]: > 70%; Activity [21]: inactive; Activity [22]: inactive; Activity [23]: inactive"
